Measurements taken from ChEMBL document CHEMBL1126989, “Synthesis and cytotoxicity of 1,6,7,8-substituted 2-(4'-substituted phenyl)-4-quinolones and related compounds: identification as antimitotic agents interacting with tubulin” (J Med Chem, 1993).
Converted amounts (≈) assume the structure as drawn.

Legend:
[1] = test system: A549; assay: Cytotoxicity in vitro expressed as 50% reduction in cell number after a 3-day incubation, in human lung carcinoma A-549 cell line; type: functional, cell-based; conditions: A549, 72 h
Procedure, shortened: (§1)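 Cell lines adapted to antibiotic-free RPMI-1640 with 10% fetal calf serum; ca. 1×10^5 cells per well, overnight stabilization, then serial dilutions added, quadruplicate per concentration; medium-only controls. After 3-4 days, MTT added and incubated overnight; formazan dissolved in DMSO, absorbance at 570 nm. EC50 calculated from two data points bracketing 50% growth inhibition. Actinomycin as positive control.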

[2] = test system: RPMI-7951; assay: Cytotoxicity in vitro expressed as 50% reduction in cell number after a 3-day incubation, in human melanoma RPMI-7951 cell line; type: functional, cell-based; conditions: RPMI-7951, 72 h; procedure, shortened: as §1
[3] = target: Tubulin; assay: (§2) Inhibition of tubulin polymerization; type: functional
Procedure, shortened: (§3)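 Bovine brain tubulin 1.0 mg/mL (10 μM) with 1.0 M repurified monosodium glutamate, 1.0 mM MgCl2, 4% DMSO and drug; preincubated 15 min at 37 °C, chilled, GTP added; turbidity at 350 nm after jump from 0 to 37 °C, followed 20 min.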

[4] = test system: KB; assay: Cytotoxicity in vitro expressed as 50% reduction in cell number after a 3-day incubation, in human epidermoid carcinoma KB cell line; type: functional, cell-based; conditions: 72 h; procedure, shortened: as §1
[5] = test system: L1210 (1565); assay: Cytotoxicity in vitro expressed as 50% reduction in cell number after a 3-day incubation, in murine leukemia L-1210 cell line; type: functional, cell-based; conditions: Mus musculus, 72 h; procedure, shortened: as §1
[6] = test system: HCT-8; assay: Cytotoxicity in vitro expressed as 50% reduction in cell number after a 3-day incubation, in human ileocecal carcinoma HCT-8 cell line; type: functional, cell-based; conditions: HCT-8, 72 h; procedure, shortened: as §1
[7] = test system: P388; assay: Cytotoxicity in vitro expressed as 50% reduction in cell number after a 3-day incubation, in murine leukemia P-388 cell line; type: functional, cell-based; conditions: Mus musculus, P388, 72 h; procedure, shortened: as §1
[8] = target: Tubulin beta chain (Bos taurus, UniProt Q6B856); assay: as §2; type: functional; procedure, shortened: as §3
[9] = test system: SF-539; assay: Inhibition of in vitro cell growth which reduces cell growth to 50% of level at start of experiment in CNS SF-539 cell line; type: functional, Homo sapiens
Procedure, shortened: (§4)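 NCI in vitro disease-oriented screen across about 60 human tumour cell lines. The value is the LC50-type level: the drug concentration that cuts cell number to 50% of the count at the start of the experiment. Values are averages of 2 assays.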

[10] = target: T1, Tubulin (Bos taurus) (UniProt Q6B856+Q862L2+Q862F3); assay: Percentage inhibition of colchicine binding(10:1 ratio of inhibitor: colchicine); type: protein assay; conditions: concentration not given here
[11] = test system: SF-539; assay: Inhibition of in vitro cell growth which reduces cell growth to level at start of experiment in CNS SF-539 cell line; type: functional, Homo sapiens
[12] = test system: COLO 205; assay: Inhibition of in vitro cell growth which reduces cell growth to level at start of experiment in colon COLO-205 cell line; type: functional, Homo sapiens
[13] = test system: HCC 2998; assay: Inhibition of in vitro cell growth which reduces cell growth to level at start of experiment in colon HCC2998 cell line; type: functional, Homo sapiens
[14] = target: T1, Tubulin (Bos taurus); assay: Percentage inhibition of colchicine binding(1:1 ratio of inhibitor: colchicine); type: protein assay; conditions: concentration not given here
[15] = test system: HCC 2998; assay: Inhibition of in vitro cell growth which reduces cell growth to 50% of level at start of experiment in colon HCC2998 cell line; type: functional, Homo sapiens; procedure, shortened: as §4
[16] = test system: HT-29; assay: Inhibition of in vitro cell growth which reduces cell growth to level at start of experiment in colon HT-29 cell line; type: functional, Homo sapiens
[17] = test system: KM-20L2; assay: Inhibition of in vitro cell growth which reduces cell growth to level at start of experiment in colon KM-20L2 cell line; type: functional, Homo sapiens
[18] = test system: COLO 205; assay: Inhibition of in vitro cell growth which reduces cell growth to 50% of level at start of experiment in colon COLO-205 cell line; type: functional, Homo sapiens; procedure, shortened: as §4
[19] = test system: HT-29; assay: Inhibition of in vitro cell growth which reduces cell growth to 50% of level at start of experiment in colon HT-29 cell line; type: functional, Homo sapiens; procedure, shortened: as §4
[20] = test system: KM-20L2; assay: Inhibition of in vitro cell growth which reduces cell growth to 50% of level at start of experiment in colon KM-20L2 cell line; type: functional, Homo sapiens; procedure, shortened: as §4

Chain of Tubulin beta chain (Q6B856 whole entry): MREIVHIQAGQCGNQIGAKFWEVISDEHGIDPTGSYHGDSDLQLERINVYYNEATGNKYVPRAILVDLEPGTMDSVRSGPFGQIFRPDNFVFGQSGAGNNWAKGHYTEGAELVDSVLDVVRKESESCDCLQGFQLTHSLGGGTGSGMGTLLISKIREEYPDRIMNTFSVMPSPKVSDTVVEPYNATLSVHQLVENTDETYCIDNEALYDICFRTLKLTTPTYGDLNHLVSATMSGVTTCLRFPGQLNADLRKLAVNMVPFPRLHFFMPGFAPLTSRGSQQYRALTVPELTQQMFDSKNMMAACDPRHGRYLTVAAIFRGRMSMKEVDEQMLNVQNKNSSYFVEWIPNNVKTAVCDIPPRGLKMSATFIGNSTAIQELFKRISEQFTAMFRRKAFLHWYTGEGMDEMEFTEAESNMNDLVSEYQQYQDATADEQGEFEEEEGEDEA

| Structure (SMILES) | EC50 [1] [µg/mL] | EC50 [2] [µg/mL] | EC50 [4] [µg/mL] | EC50 [5] [µg/mL] | EC50 [6] [µg/mL] | EC50 [7] [µg/mL] | also measured |
| --- | --- | --- | --- | --- | --- | --- | --- |
| Oc1cc(-c2ccccc2)nc2ccccc12 | 0.5 (≈ 2.26 µM) | 0.37 (≈ 1.67 µM) | 0.09 (≈ 0.407 µM) | 0.06 (≈ 0.271 µM) | 0.8 (≈ 3.62 µM) | 0.08 (≈ 0.362 µM) | IC50 [3]: 7.3 µM |
| Oc1cc(-c2ccccc2)nc2ccc(F)cc12 | 0.38 (≈ 1.59 µM) | 0.53 (≈ 2.22 µM) | < 0.01 | < 0.01 | 1.36 (≈ 5.68 µM) | 0.08 (≈ 0.334 µM) | IC50 [8]: 3.3 µM |
| CCOc1cc(-c2ccccc2)nc2ccccc12 | > 10 |  | 6.7 (≈ 26.9 µM) | > 10 | > 10 | 6 (≈ 24.1 µM) |  |
| c1ccc(COc2cc(-c3ccccc3)nc3ccccc23)cc1 | > 10 |  | 1.6 (≈ 5.14 µM) | > 10 | > 10 | > 10 |  |
| CCCOc1cc(-c2ccccc2)nc2ccccc12 | > 10 |  | 4.5 (≈ 17.1 µM) | > 10 | > 10 | 6.9 (≈ 26.2 µM) |  |
| Oc1cc(-c2ccccc2)nc2c(O)cccc12 | > 10 | > 10 | > 10 | > 10 | > 10 | > 10 |  |
| Oc1cc(-c2ccccc2)nc2c(F)cccc12 | 0.61 (≈ 2.55 µM) | 0.38 (≈ 1.59 µM) | 0.53 (≈ 2.22 µM) | 0.67 (≈ 2.8 µM) | 0.04 (≈ 0.167 µM) | 0.78 (≈ 3.26 µM) | IC50 [8]: 11 µM |
| Cn1c(-c2ccc(O)cc2)cc(=O)c2ccccc21 | > 10 | > 10 | > 10 | > 10 | 5.71 (≈ 22.7 µM) | > 10 | IC50 [3]: > 40 µM |
| Oc1ccc2c(O)cc(-c3ccccc3)nc2c1 | 0.81 (≈ 3.41 µM) | 0.52 (≈ 2.19 µM) | 0.55 (≈ 2.32 µM) | 0.45 (≈ 1.9 µM) | > 10 | 0.81 (≈ 3.41 µM) | IC50 [8]: 3.4 µM |
| COc1ccc2nc(-c3ccccc3)cc(O)c2c1 | 0.19 (≈ 0.756 µM) | 0.36 (≈ 1.43 µM) | 0.08 (≈ 0.318 µM) | 0.06 (≈ 0.239 µM) | 1 (≈ 3.98 µM) | 0.33 (≈ 1.31 µM) | LC50 [9]: -4.4; inhibition [10]: 53%; IC50 [8]: 2.7 µM; TGI [11]: -6.2; TGI [12]: -6.1; TGI [13]: -6.2; inhibition [14]: 8%; LC50 [15]: >-4; TGI [16]: -6.1; TGI [17]: -5.9; LC50 [18]: -4.4; LC50 [19]: >-4; LC50 [20]: -4.6 |
| COCOc1ccc(-c2cc(=O)c3ccccc3n2C)cc1 |  |  |  | > 10 |  | > 10 |  |
| Oc1cc(-c2ccccc2)nc2cc(Cl)ccc12 | 2.89 (≈ 11.3 µM) | < 0.1 | < 0.1 | < 0.1 | 0.45 (≈ 1.76 µM) | < 0.1 |  |
| CS(=O)(=O)Oc1cc(-c2ccccc2)nc2ccccc12 | 6.21 (≈ 20.7 µM) |  | 2.8 (≈ 9.35 µM) | 6.04 (≈ 20.2 µM) | 5.6 (≈ 18.7 µM) | > 10 |  |
| CC(C)COc1cc(-c2ccccc2)nc2ccccc12 | > 10 |  | > 4 | > 10 | > 10 | > 10 |  |
